In brackets after ≈: the same amount, converted by molar mass.

Common to all, as to format: functional
Assay [1] has as its system Staphylococcus aureus. Description: In vitro inhibitory activity against Staphylococcus aureus (EryRc 011CB20). Put shortly:
(§1)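 Two-fold agar dilution on Mueller-Hinton agar (pH 7.4). Inoculum from overnight plate cultures suspended in Mueller-Hinton broth, adjusted to 10^9 CFU/mL, diluted 1:200 and spotted by multipoint inoculator at about 10^4 CFU/spot. Plates incubated 37 °C for 20 h. MIC taken as lowest concentration with no visible growth.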

Another assay concerns Escherichia coli. The experiment in a line: In vitro inhibitory activity against Escherichia coli (250 UC5). The method, boiled down: as §1
A further assay concerns Streptococcus pyogenes. Description: In vitro inhibitory activity against Streptococcus pyogenes (02A1UC1). The method, boiled down: as §1
In assay [2] the test system is Streptococcus pneumoniae. Description: In vitro inhibitory activity against Streptococcus pneumoniae (EryRi 030SJ5i). The method, boiled down: as §1
Assay [3] concerns Streptococcus pneumoniae. The experiment in a line: In vitro inhibitory activity against Streptococcus pneumoniae (EryRc 030SJ1). The method, boiled down: as §1
Assay [4] deals with Staphylococcus aureus. Description: In vitro inhibitory activity against Staphylococcus aureus (011UC4). Put shortly:
as §1

Assay [5] deals with Staphylococcus epidermidis. Description: In vitro inhibitory activity against Staphylococcus epidermidis (EryRi 012GO11i). Put shortly: as §1
The subject of assay [6] is Staphylococcus aureus. The experiment in a line: In vitro inhibitory activity against Staphylococcus aureus (EryRi 011GO25i). Put shortly:
as §1

In assay [7] the test system is Streptococcus pneumoniae. The experiment in a line: In vitro inhibitory activity against Streptococcus pneumoniae (032UC1). The method, boiled down: as §1
Assay [8] concerns Haemophilus influenzae. Description: In vitro inhibitory activity against Haemophilus influenzae (351CB12). The method, boiled down: as §1
Assay [9] has as its system Haemophilus influenzae. Description: In vitro inhibitory activity against Haemophilus influenzae (351HT3). Put shortly:
as §1

Turning to `CC[C@H]1OC(=O)[C@H](C)C(=O)[C@H](C)[C@@H](O[C@@H]2O[C@H](C)C[C@H](N(C)C)[C@H]2O)[C@](C)(OC)C[C@@H](C)/C(=N\OC2CCCN(C)C2)[C@H](C)[C@@H](O)[C@]1(C)O` (some centres not stated), the MIC against Staphylococcus aureus [1] amounted to 40 µg/mL (≈ 57.1 µM); in the assay on Escherichia coli it was 40 µg/mL (≈ 57.1 µM); in the assay with Streptococcus pyogenes, 0.04 µg/mL (≈ 0.0571 µM); in the assay with Streptococcus pneumoniae [2], 40 µg/mL (≈ 57.1 µM); with Streptococcus pneumoniae [3] it was 10 µg/mL (≈ 14.3 µM); in the assay with Staphylococcus aureus [4], 0.08 µg/mL (≈ 0.114 µM). For the same compound, the MIC in assay [5] is 0.6 µg/mL (≈ 0.857 µM); against Staphylococcus aureus [6], 0.3 µg/mL (≈ 0.429 µM); against Streptococcus pneumoniae [7] it was 0.02 µg/mL (≈ 0.0286 µM); against Haemophilus influenzae [8], 10 µg/mL (≈ 14.3 µM); in the assay with Haemophilus influenzae [9], 10 µg/mL (≈ 14.3 µM).

Take `CC[C@H]1OC(=O)[C@H](C)C(=O)[C@H](C)[C@@H](O[C@@H]2O[C@H](C)C[C@H](N(C)C)[C@H]2O)[C@](C)(OC)C[C@@H](C)C2=NCCN3C(=O)O[C@@]1(C)[C@H]3[C@H]2C`: the MIC against Staphylococcus aureus [1] worked out at 40 µg/mL (≈ 62.7 µM); with Escherichia coli, 40 µg/mL (≈ 62.7 µM); in the assay on Streptococcus pyogenes it was 0.08 µg/mL (≈ 0.125 µM); against Streptococcus pneumoniae [2], 40 µg/mL (≈ 62.7 µM); in the assay with Streptococcus pneumoniae [3], 40 µg/mL (≈ 62.7 µM); against Staphylococcus aureus [4] it was 0.3 µg/mL (≈ 0.47 µM). For the same compound, the MIC was 0.3 µg/mL (≈ 0.47 µM) in [5]; 0.6 µg/mL (≈ 0.941 µM) with Staphylococcus aureus [6]; 0.02 µg/mL (≈ 0.0314 µM) against Streptococcus pneumoniae [7]; 5 µg/mL (≈ 7.84 µM) with Haemophilus influenzae [8]; 5 µg/mL (≈ 7.84 µM) against Haemophilus influenzae [9].

For the compound `CC[C@H]1OC(=O)[C@H](C)C(=O)[C@H](C)[C@@H](O[C@@H]2O[C@H](C)C[C@H](N(C)C)[C@H]2O)[C@](C)(OC)C[C@@H](C)C(=O)[C@H](C)[C@H]2N(NCCCc3ccccc3)C(=O)O[C@]12C`, the MIC against Staphylococcus aureus [1] was determined as 40 µg/mL (≈ 53.6 µM); in the assay with Escherichia coli, 40 µg/mL (≈ 53.6 µM); in the assay with Streptococcus pyogenes, 0.02 µg/mL (≈ 0.0268 µM); against Streptococcus pneumoniae [2], 0.15 µg/mL (≈ 0.201 µM); in the assay with Streptococcus pneumoniae [3] it was 5 µg/mL (≈ 6.7 µM); with Staphylococcus aureus [4] it was 0.08 µg/mL (≈ 0.107 µM). Further, the MIC in [5] came out at 0.15 µg/mL (≈ 0.201 µM); in the assay with Staphylococcus aureus [6] it was 0.15 µg/mL (≈ 0.201 µM); against Streptococcus pneumoniae [7], 0.02 µg/mL (≈ 0.0268 µM); in the assay on Haemophilus influenzae [8] it was 1.2 µg/mL (≈ 1.61 µM); with Haemophilus influenzae [9] it was 1.2 µg/mL (≈ 1.61 µM).

As for `CC[C@H]1OC(=O)[C@H](C)C(=O)[C@H](C)[C@@H](O[C@@H]2O[C@H](C)C[C@H](N(C)C)[C@H]2O)[C@](C)(OC)C[C@@H](C)C(=O)[C@H](C)[C@H]2N(CCCCc3ccnc4c(OC)cccc34)C(=O)O[C@]12C`, the MIC was found to be 40 µg/mL (≈ 48.4 µM) against Staphylococcus aureus [1]; 40 µg/mL (≈ 48.4 µM) with Escherichia coli; 0.02 µg/mL (≈ 0.0242 µM) against Streptococcus pyogenes; 0.08 µg/mL (≈ 0.0968 µM) against Streptococcus pneumoniae [2]; 20 µg/mL (≈ 24.2 µM) in the assay on Streptococcus pneumoniae [3]; 0.08 µg/mL (≈ 0.0968 µM) against Staphylococcus aureus [4]. Further, the MIC in assay [5] is 0.08 µg/mL (≈ 0.0968 µM); in the assay on Staphylococcus aureus [6], 0.3 µg/mL (≈ 0.363 µM); with Streptococcus pneumoniae [7] it was 0.02 µg/mL (≈ 0.0242 µM); with Haemophilus influenzae [8], 2.5 µg/mL (≈ 3.03 µM); in the assay with Haemophilus influenzae [9] it was 2.5 µg/mL (≈ 3.03 µM).

As to `CC[C@H]1OC(=O)[C@H](C)C(=O)[C@H](C)[C@@H](O[C@@H]2O[C@H](C)C[C@H](N(C)C)[C@H]2O)[C@](C)(OC)C[C@@H](C)/C(=N\OC[C@@H](N)C(=O)OC)[C@H](C)[C@@H](O)[C@]1(C)O`, the MIC against Staphylococcus aureus [1] is 40 µg/mL (≈ 56.8 µM); against Escherichia coli it was 40 µg/mL (≈ 56.8 µM); in the assay on Streptococcus pyogenes, 0.6 µg/mL (≈ 0.852 µM); with Streptococcus pneumoniae [2], 20 µg/mL (≈ 28.4 µM); against Streptococcus pneumoniae [3], 40 µg/mL (≈ 56.8 µM); in the assay with Staphylococcus aureus [4], 1.2 µg/mL (≈ 1.7 µM). In addition, the MIC in assay [5] worked out at 2.5 µg/mL (≈ 3.55 µM); in the assay with Staphylococcus aureus [6] it was 10 µg/mL (≈ 14.2 µM); against Streptococcus pneumoniae [7], 0.6 µg/mL (≈ 0.852 µM); against Haemophilus influenzae [8] it was 40 µg/mL (≈ 56.8 µM); in the assay with Haemophilus influenzae [9], 40 µg/mL (≈ 56.8 µM).

Consider `CC[C@H]1OC(=O)[C@H](C)C(=O)[C@H](C)[C@@H](O[C@@H]2O[C@H](C)C[C@H](N(C)C)[C@H]2O)[C@](C)(OC)C[C@@H](C)C(=O)[C@@H](C)[C@H]2N(N)C(=O)O[C@]12C`, for which the MIC came out at 40 µg/mL (≈ 63.7 µM) with Staphylococcus aureus [1]; 40 µg/mL (≈ 63.7 µM) in the assay with Escherichia coli; 2.5 µg/mL (≈ 3.98 µM) in the assay with Streptococcus pyogenes; 40 µg/mL (≈ 63.7 µM) in the assay with Streptococcus pneumoniae [2]; 40 µg/mL (≈ 63.7 µM) with Streptococcus pneumoniae [3]; 40 µg/mL (≈ 63.7 µM) against Staphylococcus aureus [4]. The MIC was determined as 40 µg/mL (≈ 63.7 µM) in assay [5]; 40 µg/mL (≈ 63.7 µM) in the assay with Staphylococcus aureus [6]; 5 µg/mL (≈ 7.96 µM) against Streptococcus pneumoniae [7]; 40 µg/mL (≈ 63.7 µM) in the assay with Haemophilus influenzae [8]; 40 µg/mL (≈ 63.7 µM) in the assay with Haemophilus influenzae [9].

As for `CC[C@H]1OC(=O)[C@H](C)C(=O)[C@H](C)[C@@H](O[C@@H]2O[C@H](C)C[C@H](N(C)C)[C@H]2O)[C@](C)(OC)C[C@@H](C)C(=O)[C@H](C)[C@H]2N(CCCCc3ccccc3)C(=O)O[C@]12C`, the MIC came to 40 µg/mL (≈ 53.7 µM) with Staphylococcus aureus [1]; 40 µg/mL (≈ 53.7 µM) in the assay with Escherichia coli; 0.02 µg/mL (≈ 0.0268 µM) in the assay on Streptococcus pyogenes; 0.3 µg/mL (≈ 0.403 µM) with Streptococcus pneumoniae [2]; 0.15 µg/mL (≈ 0.201 µM) against Streptococcus pneumoniae [3]; 0.08 µg/mL (≈ 0.107 µM) against Staphylococcus aureus [4]. The MIC was determined as 0.04 µg/mL (≈ 0.0537 µM) in [5]; 0.15 µg/mL (≈ 0.201 µM) in the assay with Staphylococcus aureus [6]; 0.02 µg/mL (≈ 0.0268 µM) in the assay on Streptococcus pneumoniae [7]; 2.5 µg/mL (≈ 3.36 µM) in the assay on Haemophilus influenzae [8]; 1.2 µg/mL (≈ 1.61 µM) in the assay with Haemophilus influenzae [9].

Values taken from ChEMBL document CHEMBL1131139, “Synthesis and antibacterial activity of ketolides (6-O-methyl-3-oxoerythromycin derivatives): a new class of antibacterials highly potent against macrolide-resistant and -susceptible respiratory pathogens” (1998).
